Key:
[1] = system: murine leukemia L1210 cells; assay: Cell growth inhibitory activity, L1210; type: cell-based; conditions: Mus musculus, L1210, 48 h, read-out: IC50 (proliferation) L1210
Outline: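 Murine leukaemia L1210 cells grown with varying concentrations of test compound at 37 °C for two days; cell number counted on a Coulter counter. IC50 is the concentration inhibiting cell proliferation by 50%, taken from dose–response curves. Mean ± SE of at least three independent experiments.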

[2] = system: Bovine brain tubulin (colchicine site); assay: Inhibition of [3H]colchicine binding to tubulin; conditions: tubulin 1 μM, colchicine 5 μM, tested compound 1 μM
[3] = system: murine mammary carcinoma FM3A cells; assay: Cell growth inhibitory activity, FM3A; type: cell-based; conditions: Mus musculus, 48 h, read-out: IC50 (proliferation) FM3A
[4] = system: L1210, FM3A, Molt/4 and CEM cells; assay: Cell growth inhibitory activity, range over the four cell lines; type: cell-based; conditions: for IC50: read-out: IC50-values range against the four cell lines
Outline: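 Cells incubated with test compound at 37 °C for two days (L1210, FM3A) or three days (Molt 4, CEM). Cell number counted with a Coulter counter. IC50 taken as the concentration giving 50% inhibition of proliferation, from dose–response curves. Mean ± SE of at least three independent experiments.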

K562 cells = assay: Flow cytometric analysis of cell cycle distribution; type: cell-based, human; conditions: 24 h, compound at its 24 h IC50, propidium iodide

Structure (SMILES): COc1ccc(/C=C\c2cc(OC)c(OC)c(OC)c2)cc1O [CA-4 (1), combretastatin A-4]
- IC50 [1]: 2.8 ± 1.1 nM
- Colchicine binding % ± SD (inhibition of [3H]colchicine binding) [2]: 86 ± 3%

Structure (SMILES): COc1ccc2c(N)c(C(=O)c3cc(OC)c(OC)c(OC)c3)[nH]c2c1 [Compound 3a]
- IC50 [1]: 970 ± 24 nM
- IC50 [3]: 1600 ± 30 nM

Structure (SMILES): COc1ccc2c(N)c(C(=O)c3cc(OC)c(OC)c(OC)c3)n(C)c2c1 [Compound 4a]
- IC50 [1]: 69 ± 37 nM
- IC50 [3]: 97 ± 3 nM

Structure (SMILES): COc1cc(C(=O)c2oc3cccc(OC)c3c2N)cc(OC)c1OC [Compound 5b, (3-Amino-4-methoxybenzofuran-2-yl)(3,4,5-trimethoxyphenyl)methanone]
- Fold less active than 5d in the four cell lines ([4]; antiproliferative activity relative to 5d): over 10 fold

Structure (SMILES): COc1ccc2c(N)c(C(=O)c3cc(OC)c(OC)c(OC)c3)oc2c1 [Compound 5d, (3-Amino-6-methoxybenzofuran-2-yl)(3,4,5-trimethoxyphenyl)methanone]
- IC50 [4]: 87 to 430 nM
- Effect on cell cycle distribution (K562 cells): accumulate in late S phase

Structure (SMILES): COc1ccc2c(N(C)C)c(C(=O)c3cc(OC)c(OC)c(OC)c3)oc2c1 [Compound 5i, (3-(Dimethylamino)-6-methoxybenzofuran-2-yl) (3,4,5-trimethoxyphenyl)methanone]
- IC50 [4]: 48 to 75 nM
- Effect on cell cycle distribution (K562 cells): accumulation of cells in G2-M

Structure (SMILES): COc1ccc2c(NC(=O)CCl)c(C(=O)c3cc(OC)c(OC)c(OC)c3)oc2c1 [Compound 5l, (3-chloroacetylamino-6-methoxybenzofuran-2-yl)(3,4,5-trimethoxyphenyl)methanone]
- Effect on cell cycle distribution (K562 cells): accumulate in late S phase

Structure (SMILES): COc1ccc2c(NC(=O)CI)c(C(=O)c3cc(OC)c(OC)c(OC)c3)oc2c1 [Compound 5n, (3-iodoacetylamino-6-methoxybenzofuran-2-yl)(3,4,5-trimethoxyphenyl)methanone]
- Effect on cell cycle distribution (K562 cells): greatest percentage increase in the percentage of cells in apoptotic cells (subG0-G1 peak)

Reference: paper PMC2574800 (Bioorganic & medicinal chemistry, 2008)
